Laboratory results as given in ChEMBL document CHEMBL1121663, “(Acylaryloxy)acetic acid diuretics. 3. 2,3-Dihydro-5-acyl-2-benzofurancarboxylic acids, a new class of uricosuric diuretics” (1981).

Tests used:
[1] = test system: Rattus norvegicus; test: Natriuretic activity in rats at 9 mg/kg of dosage; mequiv of Na; assay type: functional
In short: (§1)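 Rats housed three per metabolism cage received placebo vehicle or compound as a suspension in a final volume of 5.0 mL orally, with placebo groups run concurrently. Urine was collected over 0–5 h and analysed for Na+, K+ and Cl− by standard methods. Values are mequiv per cage, given as geometric means of three cages per dose level.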

[2] = test system: Canis familiaris; test: Compound was tested for diuretic activity in dogs at 5 mg/kg dose after intravenous administration, activity is expressed as urine volume
[3] = test system: Rattus norvegicus; test: Natriuretic activity in rats at 3 mg/kg of dosage; mequiv of Na; assay type: functional; in short: as §1
[4] = test system: Rattus norvegicus; test: Natriuretic activity in rats at 27 mg/kg of dosage; mequiv of Na; assay type: functional; in short: as §1
[5] = test system: Rattus norvegicus; test: Natriuretic activity in rats at 81 mg/kg of dosage; mequiv of Na; assay type: functional; in short: as §1
[6] = test system: Pan troglodytes; test: Compound was tested for natriuretic activity in chimpanzee at 5 mg/kg dose activity is measured as microequivalent of Na+/minute; muequiv of Na+/min; assay type: functional
In short: (§2)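 Inulin iv gave GFR; urate and inulin clearances and Na+, K+, Cl- excretion were measured by AutoAnalyzer. Controls were three 20-min periods; compound was given orally in aqueous solution via nasal catheter. Response was the mean of eight 15-20 min periods, reported as treatment minus control from single experiments.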

[7] = Compound was tested for natriuretic activity in chimpanzee at 5 mg/kg dose activity is measured as ratio of clearance of urate / […]; Curate/Cinulin; assay type: functional; in short: as §2
[8] = Activity is measured as ratio of clearance of urate / […] at […]; Curate/Cinulin; assay type: functional
In short: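 Inulin iv gave GFR, and urate clearance was measured by AutoAnalyzer. Controls came from three 20-min periods. Aqueous compound was given orally by nasal catheter, and the response was averaged over eight 15-20 min periods. Values are treatment minus control from single experiments.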

[9] = test system: Canis familiaris; test: Diuretic activity in dogs following 5 mg/kg oral administration.
[10] = test system: Canis familiaris; test: Compound was tested for diuretic activity in dogs at 5 mg/kg dose after intravenous administration measured as microequivalent of Cl-/minute; assay type: functional, Canis lupus familiaris, Urine; details: in the assay text read “oral” for “intravenous”
[11] = test system: Canis familiaris; test: Compound was tested for diuretic activity in dogs at 5 mg/kg dose after oral administration measured as microequivalent of K+/minute; assay type: functional, Canis lupus familiaris, Urine
In short: (§3)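 Oral dog test: water loading (250 mL po, then 500 mL 1 h later). One hour later bladders were emptied by catheter and compound or placebo given in gelatin capsules. Dogs were kept in metabolism cages. Voided urine plus catheterized bladder urine was pooled at 5 h, and Na+, K+ and Cl- were measured by standard methods. Geometric means are reported.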

[12] = test system: Canis familiaris; test: Compound was tested for diuretic activity in dogs at 5 mg/kg dose after oral administration measured as microequivalent of Cl-/minute; assay type: functional, Canis lupus familiaris, Urine; in short: as §3
[13] = test system: Canis familiaris; test: Compound was tested for diuretic activity in dogs at 5 mg/kg dose after intravenous administration measured as microequivalent of K+/minute; assay type: functional, Canis lupus familiaris, Urine; details: in the assay text read “oral” for “intravenous”
[14] = test system: Canis familiaris; test: Compound was tested for diuretic activity in dogs at 5 mg/kg dose after oral administration measured as microequivalent of Na+/minute
[15] = test system: Canis familiaris; test: Compound was tested for diuretic activity in dogs at 5 mg/kg dose after oral administration measured as microequivalent of Na+/minute; assay type: functional, Canis lupus familiaris, Urine; in short: as §3
[16] = test system: Canis familiaris; test: Compound was tested for diuretic activity in dogs at 5 mg/kg dose after intravenous administration measured as microequivalent of Na+/minute; 22/144 (Control/Drug treated); assay type: functional, Canis lupus familiaris, Urine
[17] = test system: Canis familiaris; test: Compound was tested for diuretic activity in dogs at 5 mg/kg dose after intravenous administration measured as microequivalent of Cl-/minute; 9/132 (Control/Drug treated); assay type: functional, Canis lupus familiaris, Urine
In short: (§4)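 Intravenous dog clearance study. A priming iv injection of 1.5 mL/kg isoosmotic pH 7.4 phosphate buffer (20 mg PO4/kg) was given first. This was followed by infusion of 3 mL/min pH 7.4 buffer containing 4% mannitol (6.9 mg PO4/min) throughout the experiment. Urinary Na+, K+ and Cl- were measured by standard methods. Each value is the mean of the two highest consecutive 15-min collections.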

[18] = test system: Canis familiaris; test: Compound was tested for diuretic activity in dogs at 5 mg/kg dose after intravenous administration measured as microequivalent of K+/minute (Control/Drug treated); assay type: functional, Canis lupus familiaris, Urine; details: in the assay text read “oral” for “intravenous”
[19] = test system: Canis familiaris; test: Compound was tested for diuretic activity in dogs at 5 mg/kg dose after oral administration measured as microequivalent of Na+/minute; remark: listed apart in the source
[20] = test system: Canis familiaris; test: Compound was tested for diuretic activity in dogs at 5 mg/kg dose after intravenous administration measured as microequivalent of Cl-/minute (Control/Drug treated); assay type: functional, Canis lupus familiaris, Urine; details: in the assay text read “oral” for “intravenous”
[21] = test system: Canis familiaris; test: Compound was tested for diuretic activity in dogs at 5 mg/kg dose after intravenous administration measured as microequivalent of Cl-/minute; 9/510 (Control/Drug treated); assay type: functional, Canis lupus familiaris, Urine; in short: as §4
[22] = test system: Canis familiaris; test: Compound was tested for diuretic activity in dogs at 5 mg/kg dose after intravenous administration measured as microequivalent of K+/minute; 5/19 (Control/Drug treated); assay type: functional, Canis lupus familiaris, Urine; in short: as §4
[23] = test system: Canis familiaris; test: Compound was tested for diuretic activity in dogs at 5 mg/kg dose after intravenous administration, activity is expressed as urine volume; 1/6; assay type: functional, Canis lupus familiaris
[24] = test system: Canis familiaris; test: Compound was tested for diuretic activity in dogs at 5 mg/kg dose after intravenous administration measured as microequivalent of Na+/minute; 4/193 (Control/Drug treated); assay type: functional, Canis lupus familiaris, Urine

SMILES	Oral activity [1]	Oral activity [3]	Oral activity [4]	Oral activity [5]	Oral activity [6]	Ratio [7]	Urine volume [9]	Oral activity [11]	Oral activity [12]	Oral activity [15]	further results
NS(=O)(=O)c1cc(C(=O)O)c(NCc2ccco2)cc1Cl [FUROSEMIDE]	7	6	125	234	1035	-0.02					Urine volume [2]: 700 mL
O=C(c1cccs1)c1cc2c(c(Cl)c1Cl)O[C@@H](C(=O)O)C2											Ratio [8]: 0.157
NNC(=O)C1Cc2cc(C(=O)c3cccs3)c(Cl)c(Cl)c2O1 (stereo not given)	81	34	89	140							
O=C(c1cccs1)c1cc2c(c(Cl)c1Cl)OC(c1nnn[nH]1)C2 (stereo not given)	16	13	16	29							
N=C(N)NC(=O)C1Cc2cc(C(=O)c3cccs3)c(Cl)c(Cl)c2O1 (stereo not given)	98	72	143	159			212 mL	1.2	4.8	4.9	Oral activity [10]: 4.8; Oral activity [13]: 1.2; Oral activity [14]: 4.9
O=C(O)COc1ccc(C(=O)c2cccs2)c(Cl)c1Cl	15	7	43	56	318	0.437	395 mL	1.8	5.4	3.3	Na+ excretion [16]: 144 µequiv/min; Cl- excretion [17]: 132 µequiv/min
N#CC1Cc2cc(C(=O)c3cccs3)c(Cl)c(Cl)c2O1 (stereo not given)	9	6	10	8			190 mL				Oral activity [18]: 1.1; Oral activity [19]: 1; Oral activity [20]: 2.2
O=C(O)c1cc2cc(C(=O)c3cccs3)c(Cl)c(Cl)c2o1	62	32	88	131	396	0.061	270 mL	1.6	9.8	6.9	Cl- excretion [21]: 510 µequiv/min; K+ excretion [22]: 19 µequiv/min
O=C(c1ccc2c(c1)CC(C(=O)O)O2)c1cccs1 (stereo not given)	4	6	7	22							Urine volume [23]: 1 mL/min; Na+ excretion [24]: 193 µequiv/min
